The test system of data set [1] is Trypanosoma brucei brucei. The data set is described as follows: Antitrypanosomal activity against Trypanosoma brucei brucei assessed as parasite growth inhibition. The format is functional, organism-based.
The nature of data set [2]: Selectivity index, ratio of EC50 for cytotoxicity against mouse primary macrophage to EC50 for antileishmanial activity against Leishmania infantum MHOM/MA(BE)/67 infected in mouse primary peritoneal macrophages. Conditions: read-out: Ratio EC50. The format is toxicity.
For another data set, the system named is Macrophage. Description: Cytotoxicity against mouse primary macrophage cells assessed as reduction in cell viability. It counts as cell-based. The essentials: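 Macrophage toxicity was scored microscopically within the L. infantum assays, using cell detachment, lysis and granulation. At least 500 cells over adjacent fields were scored semi-quantitatively, and CC₅₀ was taken from % reduction in normal cells versus untreated controls.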

The next data set deals with Leishmania infantum. The data set is described as follows: Antileishmanial activity against Leishmania infantum MHOM/MA(BE)/67 infected in mouse primary peritoneal macrophages treated 2 hrs post-infection and incubated for 5 days by Giemsa staining based microscopic analysis. It counts as functional, organism-based. Conditions: MHOM/MA(BE)/67, Peritoneal macrophage. The essentials: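 Peritoneal macrophages from mice, harvested 2 days after 2% potato starch stimulation, infected after 48 h with L. infantum in supplemented RPMI-1640 with 5% FCS. Compounds were added 2 h post-infection as a 10-point 4-fold dilution series, final DMSO <1%, and incubated 5 days at 37 °C, 5% CO₂. Amastigotes per macrophage were counted after 10% Giemsa staining, and IC₅₀ was taken from % reduction versus untreated-infected controls.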

Data set [3] can be described thus: Selectivity index, ratio of EC50 for cytotoxicity against human MRC5 cells to EC50 for antitrypanosomal activity against Trypanosoma cruzi Tulahuen CL2 infected in human MRC5 cells. It counts as toxicity, cell-based. Conditions: read-out: Ratio EC50. In outline: (§1)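 Selectivity index is the MRC-5 EC₅₀ divided by the parasite EC₅₀.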
The next data set concerns MRC5. The data set is described as follows: Cytotoxicity against human MRC5 cells assessed as reduction in cell viability after 3 days by resazurin dye based fluorimetric analysis. Conditions: MRC5, 72 h. The essentials:
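MRC-5_SV2 cells, 1.5×10⁵ cells/mL in MEM with Earl's salts, L-glutamine, NaHCO₃ and 5% inactivated FCS, were exposed 3 days at 37 °C, 5% CO₂ to a 10-point 4-fold dilution series, final DMSO <1%. Resazurin was added for 4 h, fluorescence read at ex 550/em 590 nm, and IC₅₀ derived versus untreated and medium controls.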
On the technique in general: Alamar Blue is a resazurin reagent that responds to reducing activity.

The subject of a further data set is Trypanosoma cruzi. The data set is described as follows: Antitrypanosomal activity against Trypanosoma cruzi Tulahuen CL2 infected in human MRC5 cells assessed as inhibition of parasite growth incubated for 7 days by chlorophenol red-fl-D-galactopyranoside based spectrophotometric analysis. It counts as functional, organism-based. Conditions: Tulahuen CL2, MRC5, 168 h. In outline:
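T. cruzi Tulahuen CL2 β-galactosidase strain was maintained on MRC-5_SV2 cells. Wells held 4×10³ cells plus 4×10⁴ parasites with a 10-point 4-fold compound series, final DMSO <1%. After 7 days at 37 °C, 5% CO₂, substrate was added and absorbance read at 540 nm after 4 h at 37 °C. IC₅₀ was taken from % reduction versus infected and uninfected controls.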

Data set [4] has as its system Trypanosoma brucei rhodesiense. The data set is described as follows: Antitrypanosomal activity against Trypanosoma brucei rhodesiense assessed as parasite growth inhibition. The format is functional, organism-based.
A short description of data set [5]: Selectivity index, ratio of EC50 for human MRC5 cells to EC50 for antitrypanosomal activity against Trypanosoma brucei brucei. The format is toxicity. Conditions: read-out: Ratio EC50. In outline: as §1
The nature of data set [6]: Selectivity index, ratio of EC50 for human MRC5 cells to EC50 for antitrypanosomal activity against Trypanosoma brucei rhodesiense. Conditions: read-out: Ratio EC50. The format is toxicity. The essentials:
as §1

The structures appear in SMILES notation. pEC50: −log10 of the molar value.

A word on the pEC50: it is −log10 of the EC50, conventionally taken in molar units.

Regarding `Nc1ncnc2c1c(-c1ccc(Cl)cc1)cn2[C@@H]1O[C@H](CO)[C@@H](F)[C@H]1O`, the negative logarithm of the EC50 (pEC50) in data set [1] was 5.15; in the data set with Macrophage, 4.49; in the data set on Leishmania infantum, 4.90; in the data set on MRC5, 4.77; in the data set on Trypanosoma cruzi, 6.13; in data set [4], 5.29. The selectivity ratio in data set [2] stood at 3; in data set [3] it was 23; in [5], 2; in [6], 2.
For the compound `Nc1ncnc2c1c(Cl)cn2[C@@H]1O[C@H](CO)[C@@H](F)[C@H]1O`, the pEC50 was 6.89 in [1]; 6.89 in the data set with Macrophage; 7.05 in the data set on Leishmania infantum; 4.86 in the data set with MRC5; 7.15 in the data set with Trypanosoma cruzi; 7.51 in data set [4]. Also, the selectivity ratio was determined as 1 in data set [2], 194 in data set [3], 108 in [5] and 448 in data set [6].
With `Nc1ncnc2c1ccn2[C@@H]1O[C@H](CO)[C@@H](F)[C@H]1O`, the pEC50 was 4.65 in [1]; less than 4.19 with Macrophage; 4.63 in the data set with Leishmania infantum; less than 4.19 with MRC5; 5.04 in the data set on Trypanosoma cruzi; 5.83 in data set [4]. Besides, the selectivity ratio in [2] is greater than 2; in [3], greater than 7; in data set [5], greater than 2; in [6], greater than 44.
On to `Nc1ncnc2c1c(-c1ccc(F)cc1)cn2[C@@H]1O[C@H](CO)[C@H](F)[C@H]1O`, for which the pEC50 in [1] is 4.79; with Macrophage it was 4.49; in the data set on Leishmania infantum, 4.65; with MRC5, less than 4.19; in the data set with Trypanosoma cruzi it was 5.84; in data set [4] it was 4.85. The selectivity ratio is 1 in data set [2], greater than 44 in data set [3], greater than 4 in [5] and greater than 5 in [6].
As to `Nc1ncnc2c1c(-c1ccc(Cl)c(F)c1)cn2[C@@H]1O[C@H](CO)[C@H](F)[C@H]1O`, the pEC50 is 5.37 in [1]; 5.10 in the data set with Macrophage; 5.23 in the data set with Leishmania infantum; 4.73 with MRC5; 6.38 in the data set on Trypanosoma cruzi; 5.84 in data set [4]. Also, the selectivity ratio came out at 1 in [2], 44 in [3], 4 in data set [5] and 13 in [6].
With `Nc1ncnc2c1c(-c1ccccc1)cn2[C@@H]1O[C@H](CO)[C@@H](F)[C@H]1O`, the pEC50 is 4.49 in [1]; less than 4.19 in the data set with Macrophage; 4.29 in the data set on Leishmania infantum; less than 4.19 in the data set on MRC5; 5.04 with Trypanosoma cruzi; 4.49 in data set [4]. Moreover, the selectivity ratio in [2] was 1; in data set [3], greater than 7; in data set [5] it was greater than 2; in [6], greater than 1.
For the compound `Nc1ncnc2c1c(-c1ccc(Cl)cc1)cn2[C@@H]1O[C@H](CO)[C@H](F)[C@H]1O`, the pEC50 in data set [1] was 5.28; in the data set on Macrophage it was 5.10; with Leishmania infantum, 5.30; with MRC5, 4.66; with Trypanosoma cruzi, 6.77; in data set [4], 5.64. The selectivity ratio in data set [2] was 1; in data set [3], 130; in data set [5] it was 4; in [6] it was 10.
`Nc1ncnc2c1c(I)cn2[C@@H]1O[C@H](CO)[C@@H](F)[C@H]1O`: the pEC50 in [1] was 7.49; with Macrophage, 4.66; in the data set on Leishmania infantum, 5.63; with MRC5 it was 5.18; with Trypanosoma cruzi, 7.41; in [4] it was 8.11. The selectivity ratio in data set [2] was 9; in data set [3], 170; in [5], 201; in data set [6], 826.
Take `Cc1cn([C@@H]2O[C@H](CO)[C@@H](F)[C@H]2O)c2ncnc(N)c12`: the negative logarithm of the EC50 (pEC50) is 6.02 in [1]; less than 4.19 in the data set on Macrophage; 4.42 with Leishmania infantum; less than 4.19 in the data set on MRC5; 4.88 in the data set on Trypanosoma cruzi; 6.68 in data set [4]. Besides, the selectivity ratio in data set [2] was greater than 2; in data set [3], greater than 5; in data set [5] it was greater than 67; in [6] it was greater than 312.
Turning to `Nc1ncnc2c1ncn2[C@@H]1O[C@H](CO)[C@@H](F)[C@H]1O`, the negative-log EC50 (pEC50) is 7.49 in [1]; less than 4.49 in the data set with Macrophage; 4.56 in the data set on Leishmania infantum; 5.31 in the data set on MRC5; 6.26 with Trypanosoma cruzi; 7.77 in data set [4]. Besides, the selectivity ratio was greater than 2 in data set [2], 9 in [3], 154 in [5] and 296 in data set [6].
